Laboratory results taken from ChEMBL document CHEMBL4406800, “Discovery of Potent Protease-Activated Receptor 4 Antagonists with in Vivo Antithrombotic Efficacy” (J Med Chem, 2019).

Legend:
[1] = target: T1, Proteinase-activated receptor 4 (Homo sapiens) (UniProt Q96RI0); experiment: Displacement of [3H]BMS-986120 from His-tagged human PAR4 expressed in HEK293 cell membranes assessed as dissociation rate constant measured after 2 hrs
T1 sequence (whole entry): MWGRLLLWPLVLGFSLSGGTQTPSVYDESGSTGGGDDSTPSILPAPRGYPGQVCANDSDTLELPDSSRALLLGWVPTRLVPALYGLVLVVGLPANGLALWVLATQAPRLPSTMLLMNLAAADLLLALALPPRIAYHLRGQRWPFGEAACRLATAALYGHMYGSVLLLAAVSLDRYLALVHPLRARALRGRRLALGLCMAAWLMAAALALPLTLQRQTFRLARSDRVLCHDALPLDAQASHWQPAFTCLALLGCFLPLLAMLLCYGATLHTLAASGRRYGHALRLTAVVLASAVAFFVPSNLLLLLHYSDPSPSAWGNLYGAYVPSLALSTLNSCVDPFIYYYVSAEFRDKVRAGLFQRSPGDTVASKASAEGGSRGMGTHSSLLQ

[2] = Protein binding in mouse plasma; format: ADME, cell-free; settings: read-out: PPB (converted)
Cynomolgus monkey [3] = experiment: Antithrombotic activity in cynomolgus monkey electrolytic carotid artery thrombosis assessed as reduction in thrombus weight administered via oral gavage measured after 1.5 hrs; format: functional, organism-based; settings: Macaca fascicularis
Procedure, shortened: (§1)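 Monkeys retired from earlier studies after a washout of at least 4 weeks, randomized to vehicle (n=8) or 0.4, 2 or 10 mg/kg (n=7 each). Dosed by oral gavage in 40/60 w/w TPGS/PEG400 at 2 ml/kg. Anesthetized and surgically prepared 1.5 h post-dose. Thrombosis and bleeding time measured in the same animal.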

hERG (KCNH2) = hERG (KCNH2) (Homo sapiens, UniProt Q12809); experiment: Inhibition of human ERG at 10 uM by patch clamp method
[4] = Toxicity in cynomolgus monkey assessed as prolongation of kidney bleeding time at 10 mg/kg, po administered via gavage measured up to 20 mins; format: organism-based, Macaca fascicularis; settings: in vivo
Procedure, shortened: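 Oral gavage at 10 mg/kg or vehicle (40/60 w/w TPGS/PEG400, 2 ml/kg) to monkeys, anesthetized 1.5 h later. Bleeding time taken by renal cortex incision: time until bleeding stopped with no re-bleeding for 30 s, monitored up to 20 min, done in triplicate.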

[5] = Protein binding in monkey plasma; format: ADME, cell-free, Macaca mulatta; settings: rhesus monkey, read-out: PPB
Cynomolgus monkey [6] = experiment: Antithrombotic activity in cynomolgus monkey electrolytic carotid artery thrombosis assessed as reduction in thrombus weight at 2 mg/kg, po administered via gavage measured after 1.5 hrs relative to control; format: functional, Macaca fascicularis; set-up: scale not given: the % may be the effect or the level left; procedure, shortened: as §1
Cynomolgus monkey [7] = experiment: Antithrombotic activity in cynomolgus monkey electrolytic carotid artery thrombosis assessed as reduction in thrombus weight at 0.4 mg/kg, po administered via gavage measured after 1.5 hrs relative to control; format: functional, Macaca fascicularis; set-up: scale not given: the % may be the effect or the level left; procedure, shortened: as §1
[8] = Oral bioavailability in monkey at 2 mg/kg; format: ADME, organism-based, Macaca mulatta; settings: rhesus monkey, in vivo
Procedure, shortened: (§2)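 Dog and monkey dosing: iv 0.5 mpk as a 10 min infusion in PEG400 at 0.8 ml/kg. po 2 mpk in 40/60 TPGS/PEG400 at 0.5 mL/kg.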

Cynomolgus monkey [9] = experiment: Antithrombotic activity in cynomolgus monkey electrolytic carotid artery thrombosis assessed as reduction in thrombus weight at 10 mg/kg, po administered via gavage measured after 1.5 hrs relative to control; format: functional, Macaca fascicularis; set-up: scale not given: the % may be the effect or the level left; procedure, shortened: as §1
[10] = target: T2, Nuclear receptor subfamily 1 group I member 2 (Homo sapiens, UniProt O75469); experiment: Activation of human PXR; format: ADME
T2 sequence (O75469 whole entry): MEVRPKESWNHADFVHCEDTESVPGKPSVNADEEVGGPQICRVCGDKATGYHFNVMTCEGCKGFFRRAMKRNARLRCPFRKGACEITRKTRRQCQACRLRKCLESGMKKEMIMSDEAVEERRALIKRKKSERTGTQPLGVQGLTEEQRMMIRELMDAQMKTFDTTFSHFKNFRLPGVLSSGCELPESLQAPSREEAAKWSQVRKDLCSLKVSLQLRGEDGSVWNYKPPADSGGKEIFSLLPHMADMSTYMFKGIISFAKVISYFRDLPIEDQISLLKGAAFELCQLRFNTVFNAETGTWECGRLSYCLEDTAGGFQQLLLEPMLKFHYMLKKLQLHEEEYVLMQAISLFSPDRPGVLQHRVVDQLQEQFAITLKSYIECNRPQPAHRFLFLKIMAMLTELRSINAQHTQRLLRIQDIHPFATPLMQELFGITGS

[11] = Half life in dog liver microsomes; format: ADME, Canis lupus familiaris, Microsome
[12] = Clearance in rat at 2 mg/kg, po or 0.5 mg/kg, iv administered as infusion for 10 mins; format: ADME, organism-based; settings: in vivo
[13] = target: T1, Proteinase-activated receptor 4 (Homo sapiens); experiment: Displacement of [3H]BMS-986120 from His-tagged human PAR4 expressed in HEK293 cell membranes assessed as association rate constant
Procedure, shortened: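 HEK293 membranes expressing PAR4. Association kinetics measured; values are mean ± standard deviation, n = 3.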

[14] = target: CYP450 (isoform not stated) (Homo sapiens, UniProt P04798+P05177+P05181+P08684+P10632+P10635+P11509+P11712+P13584+P20813+P20815+P20853+P24462+P24903+P33260+P33261+P51589+P78329+P98187+Q02928+Q08477+Q16678+Q16696+Q5TCH4+Q6VVX0+Q7Z449+Q8TAV3+Q96SQ9+Q9HB55); experiment: Inhibition of CYP450 in human liver microsomes; format: ADME
[15] = Half life in dog at 2 mg/kg, po or 0.5 mg/kg, iv administered as infusion for 10 mins; format: ADME, organism-based, Canis lupus familiaris; settings: in vivo; procedure, shortened: as §2
[16] = Half life in monkey liver microsomes; format: ADME, Macaca mulatta, Microsome; settings: rhesus monkey
[17] = Half life in monkey at 2 mg/kg, po or 0.5 mg/kg, iv administered as infusion for 10 mins; format: ADME, organism-based, Macaca mulatta; settings: rhesus monkey, in vivo; procedure, shortened: as §2
[18] = Clearance in dog at 2 mg/kg, po or 0.5 mg/kg, iv administered as infusion for 10 mins; format: ADME, organism-based, Canis lupus familiaris; settings: in vivo; procedure, shortened: as §2
[19] = Stability in human liver microsomes assessed as parent compound remaining measured after 10 mins; format: ADME, Microsome; settings: liver microsomes, read-out: Stability
[20] = Protein binding in rat plasma; format: ADME, cell-free; settings: read-out: PPB (converted)
[21] = target: T3, Proteinase-activated receptor 1 (Homo sapiens, UniProt P25116); experiment: Antagonist activity at PAR1 in human platelet rich plasma assessed as inhibition of SFFLRR-induced platelet aggregation preincubated for 5 mins followed by SFFLRR addition
T3 sequence (P25116 whole entry): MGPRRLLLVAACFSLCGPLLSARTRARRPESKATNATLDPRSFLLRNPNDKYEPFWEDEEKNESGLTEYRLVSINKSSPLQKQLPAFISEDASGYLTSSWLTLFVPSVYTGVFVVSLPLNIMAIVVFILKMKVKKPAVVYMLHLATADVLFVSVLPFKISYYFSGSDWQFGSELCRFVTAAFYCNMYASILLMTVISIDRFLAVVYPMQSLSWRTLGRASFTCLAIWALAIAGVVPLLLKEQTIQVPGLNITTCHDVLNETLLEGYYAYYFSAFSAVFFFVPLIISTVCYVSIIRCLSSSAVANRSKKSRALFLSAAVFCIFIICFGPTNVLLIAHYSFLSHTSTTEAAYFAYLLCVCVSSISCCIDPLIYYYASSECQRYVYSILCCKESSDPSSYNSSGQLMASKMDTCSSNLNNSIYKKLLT

[22] = Oral bioavailability in dog at 2 mg/kg; format: ADME, organism-based, Canis lupus familiaris; settings: in vivo; procedure, shortened: as §2
[23] = Clearance in monkey at 2 mg/kg, po or 0.5 mg/kg, iv administered as infusion for 10 mins; format: ADME, organism-based, Macaca mulatta; settings: rhesus monkey, in vivo; procedure, shortened: as §2
[24] = Stability in rat liver microsomes assessed as parent compound remaining measured after 10 mins; format: ADME, Microsome; settings: read-out: Stability
[25] = Protein binding in human plasma; format: ADME, cell-free; settings: read-out: PPB (converted)
[26] = Protein binding in dog plasma; format: ADME, cell-free, Canis lupus familiaris; settings: read-out: PPB
[27] = Half life in rat at 2 mg/kg, po or 0.5 mg/kg, iv administered as infusion for 10 mins; format: ADME, organism-based; settings: in vivo
[28] = Half life in mouse liver microsomes; format: ADME, Microsome
[29] = Oral bioavailability in rat at 2 mg/kg; format: ADME, organism-based; settings: in vivo
Procedure, shortened: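 Rat dosing: iv 0.5 mpk as a 10 min infusion in 25/75 propylene glycol/PEG400 at 2 ml/kg. po 2 mpk in 5/5/90 EtOH/TPGS/PEG300 at 5 mL/kg.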

Chain of hERG (KCNH2) (Q12809 whole entry): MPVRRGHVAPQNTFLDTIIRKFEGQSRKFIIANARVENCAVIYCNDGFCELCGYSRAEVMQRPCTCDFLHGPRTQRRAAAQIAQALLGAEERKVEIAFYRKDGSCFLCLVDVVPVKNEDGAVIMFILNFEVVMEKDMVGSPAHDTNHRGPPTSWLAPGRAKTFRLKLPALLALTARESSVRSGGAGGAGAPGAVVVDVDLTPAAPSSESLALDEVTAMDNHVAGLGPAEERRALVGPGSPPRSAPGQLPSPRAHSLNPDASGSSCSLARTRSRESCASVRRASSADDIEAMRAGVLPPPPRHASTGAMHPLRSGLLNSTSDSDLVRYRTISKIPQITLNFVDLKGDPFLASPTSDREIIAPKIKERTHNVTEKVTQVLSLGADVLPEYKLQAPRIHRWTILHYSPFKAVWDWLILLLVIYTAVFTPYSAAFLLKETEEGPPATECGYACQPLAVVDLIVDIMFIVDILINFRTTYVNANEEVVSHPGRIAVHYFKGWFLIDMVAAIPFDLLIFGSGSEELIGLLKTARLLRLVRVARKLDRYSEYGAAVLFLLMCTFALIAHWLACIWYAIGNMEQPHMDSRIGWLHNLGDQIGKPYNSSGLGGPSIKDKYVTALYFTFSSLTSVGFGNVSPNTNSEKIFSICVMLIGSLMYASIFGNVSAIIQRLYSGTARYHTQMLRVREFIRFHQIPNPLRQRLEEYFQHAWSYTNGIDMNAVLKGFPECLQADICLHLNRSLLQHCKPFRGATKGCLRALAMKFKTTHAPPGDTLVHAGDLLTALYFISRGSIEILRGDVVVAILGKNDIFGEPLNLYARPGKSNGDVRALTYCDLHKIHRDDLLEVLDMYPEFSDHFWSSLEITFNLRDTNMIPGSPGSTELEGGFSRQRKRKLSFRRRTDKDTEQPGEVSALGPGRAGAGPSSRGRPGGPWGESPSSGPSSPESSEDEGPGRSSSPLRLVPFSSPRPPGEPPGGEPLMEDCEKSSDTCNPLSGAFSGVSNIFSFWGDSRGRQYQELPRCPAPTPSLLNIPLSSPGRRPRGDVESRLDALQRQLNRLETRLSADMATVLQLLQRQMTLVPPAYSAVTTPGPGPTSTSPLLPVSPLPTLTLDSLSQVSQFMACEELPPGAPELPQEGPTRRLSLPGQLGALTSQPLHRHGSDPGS

K [1]: 0.013 min⁻¹ | fraction unbound [2]: 0.005 | fraction unbound [5]: < 0.002 | bioavailability [8]: 11% | EC50 [10]: > 50 µM | half-life [11]: 1.67 h | clearance [12]: 10 mL/min/kg | K [13]: 66700 M⁻¹ s⁻¹ | IC50 [14]: > 40 µM | half-life [15]: 7 h | half-life [16]: 0.8 h | half-life [17]: 6.2 h | clearance [18]: 1.6 mL/min/kg | remaining at 10 min [19]: 85% | fraction unbound [20]: 0.002 | IC50 [21]: > 30 µM | bioavailability [22]: 26% | clearance [23]: 5.2 mL/min/kg | remaining at 10 min [24]: 76% | fraction unbound [25]: 0.004 | fraction unbound [26]: ≤ 0.002 | half-life [27]: 6.9 h | half-life [28]: 2 h | bioavailability [29]: 11%
Compound: COc1cc(OCc2cccc(OCc3ccccc3)c2)c2cc(-c3cn4nc(OC)sc4n3)oc2c1
Activity (Cynomolgus monkey [3]): Dose-dependent effect | inhibition at 10 µM (hERG (KCNH2)): ≤ 10% | Activity [4]: Non-Toxic | Activity (Cynomolgus monkey [6]): 38% | Activity (Cynomolgus monkey [7]): 9% | Activity (Cynomolgus monkey [9]): 38%
